# TRPC4 act – TRPC4 (mouse) channel activation; Q9QUQ5; HEK293 TRPC4beta/mu-opioid, Fluo4 calcium fluorescence; hits give high values; B-score at 10 µM; actives 0.49% (n = 310,000);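 active = B-score above 5 SD of library B-scores, and initial fluorescence ratio not above library mean plus 5 SD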;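 also: positive B-score marks a calcium rise read as TRPC4 activation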
#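 system = HEK293 cells stably co-expressing mouse TRPC4beta and mu-opioid receptor | schedule = Fluo4 dye loading 45 min at room temperature, 110 s recording | measure = B-scored integrated calcium fluorescence ratio | signal = Fluo4 calcium-sensitive dye fluorescence, kinetic, 1 Hz baseline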
# TRPC6 act – activates the mouse TRPC6 cation channel | Q61143 | HEK293-TRPC6 membrane potential dye fluorescence; hits give high values | B-score at 10 µM | actives 0.13% (n = 310,000);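 active = B-score of the integrated fluorescence ratio above library mean plus 3 SD, and starting fluorescence ratio within library mean plus 5 SD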;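 also: higher score means more depolarization so channel activation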
# TRPC4 PAM – allosterically enhances the mouse TRPC4 cation channel; HEK293 TRPC4beta/mu-opioid, DAMGO EC20, Fluo-4 Ca2+ flux; hits give high values; actives 0.42% (n = 310,000); B-score at 10 µM; Q9QUQ5;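 active = B-score of calcium response area above 5 SD of library B-scores, with initial fluorescence ratio within 5 SD of library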
# TRPC6 inhibitor – inhibitors of mouse TRPC6 channel; Q61143; actives 1.1% (n = 310,000); HEK293-TRPC6, membrane potential dye, ACh-evoked depolarization; hits give low values; B-score at 10 µM; AID 2553;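 active = B-score under library mean minus 3 SD, initial fluorescence not abnormally high, positive integrated signal ratio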;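 also: B-score derived from integrated fluorescence ratio over the kinetic read; more negative B-score means stronger inhibition of depolarization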
# Kir21 inh – inhibitors of mouse Kir2.1 inward-rectifier potassium channel; B-score at 10 µM; P35561; actives 0.85% (n = 310,000); HEK293-Kir2.1, FluxOR thallium flux fluorescence; hits give low values;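 active = fluorescence ratio B-score at or below minus 3 SD of library scores, with starting-brightness B-score within 2 SD, cut at about -4.2 in these data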;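 also: channel flux triggered by added potassium and thallium sulfate stimulus; B-score of peak minus minimum fluorescence over baseline after thallium stimulus; more negative B-score means stronger Kir2.1 block with less thallium influx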
# TRPC4 block – inhibitors of mouse TRPC4 channel | Q9QUQ5 | HEK293 TRPC4beta/mu-opioid, DAMGO-evoked Fluo4 calcium flux; hits give low values | B-score at 10 µM | actives 0.39% (n = 300,000);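 active = B-score over 3 SD under the library average, no early fluorescence shift, positive overall ratio signal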
#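 Assay system: HEK293 cells with stable TRPC4beta plus mu-opioid receptor expression. Dosing: single dose. Measured by: Fluo4 Ca2+ flux fluorescence. Also added: DAMGO in two steps, submaximal then maximal. Read-out: B score from integrated Fluo4 fluorescence ratio.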
# TRPC4 spec 2 – mouse TRPC4 off-target activity of TRPC6 inhibitors, second screen | HEK293 TRPC4/MOR, membrane potential dye fluorescence; channel activated by saturating DAMGO dose | actives 42% (n = 920) | AID 2776 | inhibition, % at 10 µM | shares compounds with TRPC6 inhibitor;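 active = compounds whose fluorescence signal differed from control wells by over 3 SD, either direction, in both duplicate plates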
# TRPC4 spec – tests whether TRPC6 inhibitors also affect mouse TRPC4 | AID 2777 | shares compounds with TRPC6 inhibitor | activity change, negative = inhibition, % at 10 µM | actives 61% (n = 920) | HEK293 TRPC4/mu-opioid, membrane potential fluorescence;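 active = rise or fall in signal beyond 3 SD of buffer-only wells in both replicate plates, either sign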;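 also: integrated kinetic ratio of fluorescence range over baseline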
# HEK293 MPD ctr 2-1 – parental HEK293 nonspecific activity of TRPC6 inhibitors, second screen; shares compounds with TRPC6 inhibitor; signal change vs control, % at 10 µM; parental HEK293 membrane potential dye fluorescence; maximal acetylcholine challenge after compound addition; actives 31% (n = 920);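 active = membrane potential signal moving either way by over 3 SD of the maximum-effect control, in both duplicate plates, meaning non-specific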
# HEK293 MPD ctr-1 – counter-screen for TRPC6 inhibitors: effect in parental HEK293 cells. shares compounds with TRPC6 inhibitor. parental HEK293 membrane potential dye fluorescence. membrane potential signal change, % at 10 µM. actives 60% (n = 920);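 active = membrane potential signal shifting up or down by more than 3 SD of buffer-only wells, on both duplicate plates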
# HEK293 MPD ctr-2 – checks TRPC6 modulator effects in parental HEK293 cells. shares compounds with TRPC6 inhibitor. membrane potential dye fluorescence. membrane potential signal change, % at 10 µM. actives 51% (n = 2,400). AID 488924;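 active = membrane potential signal moves up or down beyond 5 SD from buffer-only wells, on both duplicate plates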
# HEK293 MPD ctr 2-2 – second counter-screen for TRPC6 modulators: effect in parental HEK293 cells. inhibition, % at 10 µM. actives 14% (n = 2,400). membrane potential dye fluorescence; after compound, maximal acetylcholine stimulation. shares compounds with TRPC6 inhibitor;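 active = membrane potential signal drops by more than 5 SD from the mean control signal, in both duplicate plates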
# TRPC4 ctr mod – tests whether TRPC6 modulators also affect mouse TRPC4 | actives 69% (n = 2,400) | HEK293 TRPC4/mu-opioid, membrane potential fluorescence | shares compounds with TRPC6 inhibitor | percent change from control (negative = decrease, positive = increase), % at 10 µM;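 active = membrane potential signal moved up or down beyond 5 SD of buffer control wells, in both duplicate plates, actives on both sides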
# TRPC4/MOR inh 2 – mouse TRPC4 off-target activity of TRPC6 modulators, second screen; shares compounds with TRPC6 inhibitor; inhibition, % at 10 µM; HEK293 TRPC4/mu-opioid, membrane potential dye fluorescence; stimulated with maximal-effect DAMGO; actives 55% (n = 2,400);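 active = drop in membrane potential signal beyond 5 SD of the control wells in both duplicate plates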;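 also: TRPC4 counter screen for TRPC6 hits run under conditions tuned for TRPC6 not TRPC4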
# TRPC6 block conf – confirmation of mouse TRPC6 inhibitors | shares compounds with TRPC6 inhibitor | AID 488960 | inhibition, % at 10 µM | HEK293-TRPC6, membrane potential dye, ACh-evoked depolarization | actives 43% (n = 3,300);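 active = fluorescence ratio falls more than 5 SD below the full-stimulation control mean, in both duplicate runs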;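 also: integrated fluorescence ratio of peak minus minimum over baseline after agonist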
# TRPC6 act conf – mouse TRPC6 activator confirmation; shares compounds with TRPC6 inhibitor; HEK293-TRPC6 membrane potential dye fluorescence, FDSS; activation, % at 10 µM; actives 11% (n = 2,800);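 active = ratio signal rise beyond 5 SD above unstimulated control wells' mean, seen in both duplicate runs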
# A number is an active result; 0 = inactive; - = not tested or not shown. A selection: hits, their analogues and other compounds. The true share with any hit is near 2.9%.
SMILES,TRPC4 act,TRPC6 act,TRPC4 PAM,TRPC6 inhibitor,Kir21 inh,TRPC4 block,TRPC6 block conf,TRPC6 act conf,others
CCC1Oc2ccccc2N(CC(=O)NCCN2CCc3ccccc3C2)C1=O (centres undefined),0,0,0,0,0,0,-,-,
Cc1c(OCc2nn[nH]n2)ccc2c3c(c(=O)oc12)CCC(C)C3 (centres undefined),0,0,0,0,0,0,-,-,
O=C(CCC1N=C2c3ccccc3N=C(SCC(=O)NCC3CCCO3)N2C1=O)NCc1ccc(F)cc1 (centres undefined),0,0,0,0,0,0,-,-,
OC(C#CCCN1CCCCC1)(c1ccccc1)C1CCCCC1 (centres undefined),0,0,0,-7.45,0,0,75.4%,-,TRPC4 spec 2=0;TRPC4 spec=23.4%;HEK293 MPD ctr 2-1=0;HEK293 MPD ctr-1=14.9%
O=C(O)c1ccccc1SC1CC(=O)N(C2CCCCC2)C1=O (centres undefined),0,0,0,0,0,0,-,-,
O=[N+]([O-])c1ccc(N2CCN(C(=S)Nc3ccc(F)cc3F)CC2)cc1,0,0,0,0,0,0,-,-,
Cc1ccc(N(C(=O)c2ccco2)C2C=CS(=O)(=O)C2)cc1 (centres undefined),0,0,0,0,0,0,-,-,
CN(C)c1cc(N/N=C/c2ccccc2C(F)(F)F)nc(N(C)C)n1,0,0,0,-5.07,0,0,0,0,HEK293 MPD ctr-2=0;HEK293 MPD ctr 2-2=0;TRPC4 ctr mod=0;TRPC4/MOR inh 2=0
Cc1cc(Nc2ccccc2C(=O)O)nc2nc3ccccc3c(=O)n12,0,0,0,0,0,0,-,-,
CC1=Nc2ccc(C)c3nc(C)cc(c23)N1c1ccc(C)cc1,0,0,0,-13.3,0,0,87.0%,0,HEK293 MPD ctr-2=-157.0%;HEK293 MPD ctr 2-2=88.5%;TRPC4 ctr mod=-33.0%;TRPC4/MOR inh 2=82.5%
CCCCN1C(=S)SC(C)(C)C1/[N+]([O-])=C/c1cccnc1 (centres undefined),0,0,0,-6.61,0,0,56.6%,-,TRPC4 spec 2=0;TRPC4 spec=0;HEK293 MPD ctr 2-1=0;HEK293 MPD ctr-1=0
OC(C#CCCN1CCCCC1)(c1ccccc1)c1ccccc1,0,0,0,-8.8,0,0,72.2%,-,TRPC4 spec 2=0;TRPC4 spec=6.0%;HEK293 MPD ctr 2-1=14.5%;HEK293 MPD ctr-1=6.0%
O=C(CSc1nnc(-c2ccco2)n1Cc1ccccc1)OC1CCCCC1,0,12,0,0,0,0,0,86%,HEK293 MPD ctr-2=382%;HEK293 MPD ctr 2-2=0;TRPC4 ctr mod=53%;TRPC4/MOR inh 2=52%
